Experimental data gathered from unrelated publications.
Protocols differ between the studies behind these lines.
Observed: metabolic stability
Host: human
Medium: liver microsomes

Structure (SMILES) | conditions | microsomal CLint [µL/min/mg]
COc1cc2[nH]c(C)c(-c3ccc(C(C)=O)cc3)c(=O)c2cc1Cl | 1 µM | 11
C[S+]([O-])c1ccc(-c2c(-c3ccccn3)nc3n2CCC3)cc1 (centres unmarked) | 3 µM, pH 7.4 | < 3
O=S(=O)(c1ccc(-c2ccc3nccc(Nc4ccncc4)c3c2)cc1)N1CCOCC1 | – | 82.4
Oc1cccc(-c2nc(N3CCC(c4ccccn4)C3)c3ccccc3n2)c1 (centres unmarked) | – | 165
COc1cc2[nH]c(C)c(-c3ccccc3C)c(=O)c2cc1Cl | 1 µM | 25
Fc1ccc(Nc2c(-c3ccccn3)nc3ccccn23)nc1 | 3 µM, pH 7.4 | 44
N#Cc1cccc(-c2nc(N3CCC(c4ccccn4)C3)c3ccccc3n2)c1 (centres unmarked) | – | 261
O=S(=O)(c1ccc(-c2ccc3ncccc3c2)cc1)N1CCOCC1 | – | 13.3
COc1cc2[nH]c(C)c(-c3ccc(S(=O)(=O)N(C)C)cc3)c(=O)c2cc1Cl | 1 µM | 17
c1ccc(C2CCN(c3nc(-c4ccco4)nc4ccccc34)C2)nc1 (centres unmarked) | – | 149
CN(C)C(=O)c1ccc(-c2c(-c3ccccn3)nc3n2CCC3)cc1 | 3 µM, pH 7.4 | < 3
COc1cc2[nH]c(C)c(-c3ccco3)c(=O)c2cc1Cl | 1 µM | 59
COc1ccc(-c2nc3ccccn3c2N(C)c2ccc(F)cc2)nc1 | 3 µM, pH 7.4 | 93
CCn1cc2c(N3CCC(c4ccccn4)C3)nc(-c3ccccn3)nc2n1 (centres unmarked) | – | < 1
